Assay outcomes from PubChem BioAssay.
Sampled rows, rich in hits. Any-hit rate of the full collection: about 1.5%.
VLA-4 inh: inhibition in a human VLA-4 binding assay | P13612 | VLA-4 expressing cells, ligand binding flow cytometry | inhibition, % (about 7 µM as worked out from the volumes in the protocol) | hit rate 0.2% among 330,000; in the data active = inhibition above about 50%
Target sequence (P13612 whole entry, looked up): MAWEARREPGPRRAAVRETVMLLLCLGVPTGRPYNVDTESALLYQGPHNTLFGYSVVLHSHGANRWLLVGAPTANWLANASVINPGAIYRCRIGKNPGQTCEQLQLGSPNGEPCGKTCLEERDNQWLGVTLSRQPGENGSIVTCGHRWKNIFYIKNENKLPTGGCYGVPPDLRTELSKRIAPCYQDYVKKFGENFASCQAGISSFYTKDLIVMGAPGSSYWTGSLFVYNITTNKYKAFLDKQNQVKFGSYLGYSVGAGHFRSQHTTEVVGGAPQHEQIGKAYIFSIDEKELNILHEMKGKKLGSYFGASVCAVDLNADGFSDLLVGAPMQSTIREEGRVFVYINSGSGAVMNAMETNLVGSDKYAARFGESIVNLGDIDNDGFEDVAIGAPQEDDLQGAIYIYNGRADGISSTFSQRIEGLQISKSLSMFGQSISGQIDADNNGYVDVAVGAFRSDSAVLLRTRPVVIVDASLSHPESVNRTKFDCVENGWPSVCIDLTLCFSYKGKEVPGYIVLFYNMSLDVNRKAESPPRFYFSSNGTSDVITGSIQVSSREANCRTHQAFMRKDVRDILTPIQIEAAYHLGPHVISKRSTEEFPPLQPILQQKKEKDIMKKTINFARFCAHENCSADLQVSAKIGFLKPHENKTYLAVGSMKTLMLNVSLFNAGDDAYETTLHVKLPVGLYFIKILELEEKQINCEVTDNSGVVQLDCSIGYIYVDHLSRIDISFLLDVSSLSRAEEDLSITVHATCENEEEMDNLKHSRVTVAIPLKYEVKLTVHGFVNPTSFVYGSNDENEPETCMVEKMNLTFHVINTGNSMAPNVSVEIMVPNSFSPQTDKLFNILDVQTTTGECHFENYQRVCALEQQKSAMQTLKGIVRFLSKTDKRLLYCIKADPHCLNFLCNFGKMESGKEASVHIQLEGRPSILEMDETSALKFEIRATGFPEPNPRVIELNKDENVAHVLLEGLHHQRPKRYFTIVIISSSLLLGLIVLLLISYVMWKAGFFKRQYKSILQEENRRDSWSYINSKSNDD
SENP1 FRET inh: inhibitors of human SENP1 SUMO protease catalytic domain; Q9P0U3; recombinant SENP1 catalytic domain, CyPet-SUMO1-YPet FRET cleavage; inhibition, % at 10 µM; hit rate 0.21% among 360,000;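 active = inhibition at least 30% at 10 µM, raw YFP signal under a set limit, fluorescence ratio 0.5 to 1.5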;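 also: 0% = enzyme with DMSO and 100% = no enzyme wells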
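Material: hSENP1 catalytic domain, recombinant; medium: Tris pH 8 with BME, BSA, NP40 and catalase; compound: single concentration of 10 µM compound, 0.5% DMSO final; technique: FRET read of cyan and yellow fluorescence; timing: 50 min enzyme reaction, room temperature, light-protected; reagent: SFCypet-SUMO1-SFYpet substrate at 25 nM; control set: no-enzyme low, enzyme-DMSO high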
Myeloid diff MLP: myeloid differentiation induction | ER-HoxA9 myeloid progenitors, lysozyme-GFP differentiation, flow cytometry | AID 624256 | calls only at 10 µM | hit rate 1% among 360,000;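 active = normalized GFP-positive differentiation at or above the plate's own cutoff, the solvent-only control mean plus 3 SD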;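 also: cells exposed to compound for four days before flow analysis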
Platelet DG rel: platelet dense granule release activity. human platelet-rich plasma, SFLLRN dense granule ATP release, luminescence. inhibition, %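 (compounds screened at 7.5 µM in platelet-rich plasma)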. hit rate 0.22% among 300,000;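 active = mean replicate score, as percent of positive control, at or above 50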
Myeloid diff: promotes myeloid progenitor differentiation; calls only; shares compounds with Myeloid diff MLP; hit rate 2% among 2,300; AID 651706; ER-HoxA9 myeloid progenitors, GFP/Mac1 double-positive flow;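 active = share of green or green-and-red cells above 9 and 9% in run 1 or 4 and 3% in run 2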
GFP autofluor: counter-screen for myeloid differentiation promoters: compound fluorescence | ER-HoxA9 myeloid progenitors, no estrogen, GFP autofluorescence flow cytometry; vehicle wells 0%, positive control 100% | fluorescence response, % (concentration not given with the values) | shares compounds with Myeloid diff MLP | hit rate 7.4% among 2,300;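 active = over 5% cells positive for green fluorescent reporter, or over 2% positive for both it and APC stain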;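 also: range taken on the double positive population between DMSO and positive control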
Active calls of the source: *; i = inactive; ? = inconclusive; · = no result shown; + = active, no number.

SMILES | VLA-4 inh | SENP1 FRET inh | Myeloid diff MLP | Platelet DG rel | Myeloid diff | GFP autofluor
COc1ccc(NS(=O)(=O)c2cccc(C(=O)NNC(=O)COc3ccccc3)c2)cc1 | 1 | 0 | + | -8 | i | 0
CCOC(=O)c1ccccc1NC(=O)Cn1cnc2c(cnn2-c2ccccc2)c1=O | -2 | -1 | i | -1 | i | 0
CC(C)[C@H](NC(=O)c1ccco1)C(=O)N(C)Cc1c(F)cccc1Cl | 46 | -1 | i | -6 | · | ·
O=C1OC(Nc2ccc(F)c([N+](=O)[O-])c2)c2ccccc21 (stereo not given) | 23 | 2 | i | 14 | · | ·
O=C1/C(=C\c2ccco2)SC(=S)N1Cc1ccccc1 | 5 | 4 | i | 0 | i | 1
COc1ccc(C(=O)c2ccc([N+](=O)[O-])cc2)cc1S(=O)(=O)N1CCC(C(=O)O)CC1 | -2 | 0 | i | 2 | · | ·
COc1cccc(C(=O)Nc2ccccc2N2CCN(C(=O)c3ccccc3)CC2)c1 | -10 | 3 | i | · | · | ·
CC1(C)NC(=O)N(CCCCOc2ccc(Cl)cc2)C1=O | 4 | -4 | i | -2 | i | 0
CC(C)c1cccc(C(C)C)c1NC(=O)CCN1C(=O)NC2(CCCC2)C1=O | -6 | 1 | i | · | · | ·
COc1ccc(-c2csc3ncn(-c4ccccc4OC)c(=O)c23)cc1OC | -7 | 0 | + | -4 | i | 0
CCCOc1ccc([C@@H]2C3CN(C(=O)OCC)CC=C3C(C#N)=C(N)C2(C#N)C#N)cc1OC (stereo not given in full) | 8 | -35 | + | 7 | i | 0
COc1ccccc1C(=O)NNC1=C(C(=O)C(F)(F)F)CCC1 | 4 | 3 | + | -6 | i | 2
Cc1cccc(OCC(=O)N(Cc2ccco2)c2c(N)n(Cc3ccccc3)c(=O)[nH]c2=O)c1 | 0 | -8 | i | · | · | ·
CCCn1c(SCC(=O)Nc2ccccc2Cl)nc(O)cc1=O | · | 1 | i | · | i | 0
CCc1ccc(N2C(=O)CN(Cc3ccc(OC)c(OC)c3)C2=S)cc1 | 17 | 1 | + | 2 | i | 2
O=C(Cn1c(=O)[nH]c2ccsc2c1=O)NC1CCCCC1 | -6 | 1 | + | 1 | i | 0
Cc1[nH]nc2c1C(c1ccc(F)cc1)C(C#N)=C(N)O2 (stereo not given) | 3 | 2 | i | 7 | · | ·
N#Cc1c2nc3ccccc3nc2n2cc(NC(=O)c3ccc(F)cc3)ccc12 | · | -29 | i | · | i | 3
COc1ccccc1C1N(c2ccc(Cl)cc2)C(=O)C2CCCN21 (stereo not given) | -3 | -24 | + | 0 | + | 0
CCc1ccc(CNC(=O)CCc2nnc(Cc3cccc(C(F)(F)F)c3)o2)nc1 | -4 | -1 | + | -14 | i | 0
CC(=O)c1ccc(C(=O)Nc2ccc(N3CCOCC3)cc2)cc1 | 2 | 2 | i | 12 | · | ·
COc1ccnc(Oc2ccc(C)cc2C)c1C#N | 2 | 2 | + | 5 | i | 0
CCOc1cc(/C=C2\N=C(C)OC2=O)cc(Br)c1OCC(=O)OC | 2 | -6 | + | -13 | i | 0
N#Cc1c(N)nc(SCc2ccccn2)c(C#N)c1-c1cccs1 | · | -7 | i | -1 | i | 0
CNc1c(NC(=O)C2CCC(C)CC2)c(=O)oc2ccccc12 (stereo not given) | 4 | 1 | i | -48 | · | ·
SMILES | VLA-4 inh | SENP1 FRET inh | Myeloid diff MLP | Platelet DG rel | Myeloid diff | GFP autofluor
CCC/C=C/c1ccc(CN2C(C(C)C)C(=O)N(Cc3cn(CCC4OCCO4)nn3)CCS2(=O)=O)cc1 (stereo not given) | · | 3 | i | · | i | 0
O=C(COC(=O)/C=C/c1ccccc1[N+](=O)[O-])Nc1ccc2[nH]c(=O)[nH]c2c1 | 4 | -26 | ? | · | · | ·
COc1ccc(N2CCN(C(=O)c3ccc(NS(=O)(=O)c4cccc(F)c4)cc3)CC2)cc1 | -13 | 0 | i | 18 | i | 1
COc1ccccc1-c1ccc(SCc2ccc(F)cc2)nn1 | 2 | 0 | + | -2 | i | 1
CCn1c(C)c(C(C)=O)c(N2CCN(c3ccccc3)CC2)nc1=S | 18 | -18 | i | 6 | · | ·
CSc1ncnc2c1ncn2CCCNCC1CCCO1 (stereo not given) | · | 3 | i | · | · | ·
CCOc1ccccc1NC(=O)NC1(C(=O)NCc2cccnc2)CCCCC1 | 7 | 2 | i | 15 | i | 0
OC1CCNC(=S)N1c1ccccc1 (stereo not given) | 7 | -13 | + | 2 | i | 0
Cn1c(C(=O)NCC2CCCO2)cc2c(=O)n(C)c3ccccc3c21 (stereo not given) | 5 | -1 | i | 10 | · | ·
COc1ccc(/C=C2\N=C(C)OC2=O)cc1OC(C)=O | 6 | -4 | i | 1 | · | ·
CCOc1ccc(CCNC(=O)COC(=O)CNS(=O)(=O)c2ccc(NC(C)=O)cc2)cc1OCC | 1 | -5 | i | 8 | · | ·
Cc1ccc2nc(-c3ccco3)c(CC3CCCCC3)n2c1 | · | -20 | i | · | · | ·
Cc1ccc(Nc2nnc(SCC(=O)NC3CCS(=O)(=O)C3)s2)c(C)c1 (stereo not given) | 16 | 1 | i | 11 | i | 5.9*
COc1ccc(NS(=O)(=O)c2cc(NS(=O)(=O)c3cccs3)ccc2C)cc1 | · | 0 | i | · | · | ·
O=c1[nH]c(SCc2ccccc2)nc2c1sc1ccccc12 | 8 | 0 | + | 0 | i | 0
NNc1nc2cccnc2n(CCNc2ncc(C(F)(F)F)cc2Cl)c1=O | -14 | -14 | i | -1 | i | 2
COc1ccc(-c2noc(=O)n2Cc2ccccc2F)cc1 | 1 | 2 | i | -6 | · | ·
O=C(c1ccc(Br)cc1)c1cc2ccc(O)cc2oc1=O | 6 | -22 | i | 7 | · | ·
Cc1cc(C)cc(N(CCC#N)C(=O)COC(=O)C2CCN(c3ccc(C(F)(F)F)cn3)CC2)c1 | 12 | 0 | i | -3 | · | ·
CN(C)c1cccc(Nc2ccc(-c3ccc(OC(F)(F)F)cc3)cn2)c1 | · | -64 | + | · | i | 0
CCC(=O)N(CCC(c1ccc(C)cc1)c1ccco1)Cc1ccco1 (stereo not given) | 23 | -6 | i | 0 | i | 0
COc1cc(OC)c(N(C)S(=O)(=O)c2cccc(C(=O)Nc3nccs3)c2)cc1Cl | 5 | 3 | i | · | · | ·
C[C@H](N)C(=O)N1CCC(C(=O)N[C@@H](Cc2ccccc2)C(=O)Nc2ccc(F)cc2)CC1 | 21 | 4 | i | -2 | i | 0
Cc1cc(C)cc(N2C(N)=NC(N)=NC2c2ccccc2F)c1 (stereo not given) | -2 | -1 | i | -1 | i | 0
CC(=O)Nc1ccc(NC(=O)c2ccccc2N(C)S(=O)(=O)c2ccccc2)cc1 | 4 | 2 | i | -1 | · | ·
C[C@H](CO)N1C[C@H](C)[C@@H](CN(C)S(=O)(=O)c2ccc(F)cc2)Oc2ccc(NC(=O)C3CCCCC3)cc2C1=O | -11 | 1 | i | · | i | 0
O=C(O)CCC1(C(=O)O)OCCc2ccccc21 (stereo not given) | 5 | 2 | i | -2 | i | 0
